# Source: publication PMC11831629 (The Journal of International Medical Research, 2025)
# Bridge positions count the residues as written; N and C are the ends. Square brackets hold non-standard residues; d marks the D form. Peptide text beside a SMILES is read from it. * marks the point of attachment. X1 = CC[C@H](C)CCCCC(=O)*; Dab = NCC[C@H](N)C(=O)O
# Legend:
# [1] = multicenter study; cited from earlier work
# [2] = assay type: in vivo, human
# Outline: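 Elderly ICU patients without prior renal failure, AKI, RRT or ECMO received iv test compound for more than 3 days. AKI was a creatinine rise of more than 50% from baseline. Trough and peak plasma levels were measured by HPLC-MS/MS after at least six doses. AUCss,24h and Css,avg were derived with first-order elimination equations. ROC analysis gave sensitivity and specificity for AKI prediction.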
# [3] = ROC curve analysis, critically ill elderly patients, 28 AKI vs 30 non-AKI
smiles,measurement,setting,value
CC[C@H](C)CCCCC(=O)N[C@@H](CCN)C(=O)N[C@H](C(=O)N[C@@H](CCN)C(=O)N[C@H]1CCNC(=O)[C@H]([C@@H](C)O)NC(=O)[C@H](CCN)NC(=O)[C@H](CCN)NC(=O)[C@H](CC(C)C)NC(=O)[C@@H](Cc2ccccc2)NC(=O)[C@H](CCN)NC1=O)[C@@H](C)O [polymyxin B] (X1-[Dab]T[Dab][Dab][Dab][dF]L[Dab][Dab]T; lactam 4-C),mortality rate of patients with PB-associated AKI higher than that of patients without AKI,[1],17%
same,"area under the ROC curve of Css,avg for prediction of PB-AKI",[2]; 95% CI 0.579-0.847,0.713
same,area under the ROC curve of Cmin for prediction of PB-AKI,[2]; 95% CI 0.661-0.910,0.786
same,cutoff value for Cmin for predicting AKI,[2]; [3],2.94 mg/L
same,"cutoff value for Css,avg for predicting AKI",[2]; [3],4.14 mg/L
same,sensitivity of Cmin cutoff for prediction of PB-AKI,[2]; cutoff 2.94 mg/L,78.57%
same,specificity of Cmin cutoff for prediction of PB-AKI,[2]; cutoff 2.94 mg/L,80.00%
same,"sensitivity of Css,avg cutoff for prediction of PB-AKI",[2]; cutoff 4.14 mg/L,82.14
same,"specificity of Css,avg cutoff for prediction of PB-AKI",[2]; cutoff 4.14 mg/L,53.33%
